Consider four molecules from ChEMBL document CHEMBL4334447, “Discovery of 4-Aminoquinoline-3-carboxamide Derivatives as Potent Reversible Bruton's Tyrosine Kinase Inhibitors for the Treatment of Rheumatoid Arthritis” (J Med Chem, 2019).

A short description of series [1]: Kinetic aqueous solubility of the compound in pH 7.4 phosphate buffered saline incubated for 24 hrs under shaking condition by HPLC analysis. As to conditions: read-out: Kinetic_solubility. The class given is physicochemical. The essentials:
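Dry powder shaken 24 h at 25 °C in 0.1 M phosphate buffer, pH 7.4, then filtered through a 0.45 µm membrane. Concentration determined by HPLC against a standard of the compound in DMSO. Mean of three separate assays in triplicate.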

Series [2] addresses Tyrosine-protein kinase BTK (Homo sapiens, UniProt Q06187). Kind of series: Reversible inhibition of FAM-labeled peptide binding to full-length human N-terminal GST-tagged BTK (2 to 659 residues) expressed in baculovirus infected Sf21 insect cells at preincubated for 10 mins followed by FAM-labeled peptide addition and measured by off-chip mobility shift assay.
Series [3] is described as follows: Toxicity in complete freund's adjuvant-induced DBA/1 mouse arthritis model assessed as effect on appetite at 0.2 mg/kg, po qd administered starting from 29 day post-CFA challenge and measured on day 29, 33, 36, 40 and 43. The class given is organism-based. The note with it: in vivo, 696 h. The essentials:
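CIA in male DBA/1 mice: intradermal bovine type II collagen in CFA on day 0, collagen II in IFA boost on day 20. Randomized on day 29 and given oral doses once daily (n=6 per group) alongside vehicle and naive groups. Body weights recorded over the study days.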

Converted amounts (≈) assume the structure as drawn.

Chain of Tyrosine-protein kinase BTK (Q06187 whole entry, the tested form may be a part): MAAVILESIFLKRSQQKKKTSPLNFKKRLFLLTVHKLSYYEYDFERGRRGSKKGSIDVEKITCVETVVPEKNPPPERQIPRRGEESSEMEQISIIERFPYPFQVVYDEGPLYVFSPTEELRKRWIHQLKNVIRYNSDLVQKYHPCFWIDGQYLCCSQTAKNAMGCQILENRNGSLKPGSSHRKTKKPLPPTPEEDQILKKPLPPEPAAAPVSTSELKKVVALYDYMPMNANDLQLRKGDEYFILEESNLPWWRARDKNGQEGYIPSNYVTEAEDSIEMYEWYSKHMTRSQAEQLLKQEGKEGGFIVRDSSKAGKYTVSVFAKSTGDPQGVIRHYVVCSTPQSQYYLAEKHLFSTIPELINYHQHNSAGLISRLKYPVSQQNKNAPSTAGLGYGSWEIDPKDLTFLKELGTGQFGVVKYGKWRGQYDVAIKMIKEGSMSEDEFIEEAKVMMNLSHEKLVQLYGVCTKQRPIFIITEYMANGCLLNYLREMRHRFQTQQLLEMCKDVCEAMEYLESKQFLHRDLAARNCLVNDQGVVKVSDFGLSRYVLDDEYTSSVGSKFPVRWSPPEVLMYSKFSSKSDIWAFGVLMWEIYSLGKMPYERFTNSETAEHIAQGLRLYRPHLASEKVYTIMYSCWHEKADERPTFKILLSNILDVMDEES

For the molecule `Cc1cc2cn[nH]c2cc1-c1cccc2c(N)c(C(N)=O)nnc12`, in series [1], the solubility kinetic at 24 h was below 0.05 µg/mL.

What is called IC50 is the concentration needed to halve the response being measured. For the molecule `Cc1cc2cn[nH]c2cc1-c1cccc2c(N)c(C(N)=O)cnc12`, the concentration for half-maximal inhibition (IC50) in series [2] turned out to be 72.8 nM. Besides, the solubility kinetic at 24 h in series [1] came to 10.5 µg/mL (≈ 33.1 µM).

In the case of `Cc1cc2cn[nH]c2cc1-c1ccc(F)c2c(N)c(C(N)=O)cnc12`, the IC50 in series [2] was 11.6 nM. Also, in series [1], the solubility kinetic at 24 h was 5.2 µg/mL (≈ 15.5 µM).

With `C[C@@H]1C[C@H]2[C@@H]3CCC4=CC(=O)C=C[C@]4(C)[C@@]3(F)[C@@H](O)C[C@]2(C)[C@@]1(O)C(=O)CO` [DEXAMETHASONE], in series [3], the Activity entry is “Toxic”.
